Assay outcomes: PubChem, several laboratories
MC4R antag cAMP: MC4R antagonists of cAMP signaling, primary screen, cell-based, TR-FRET, antagonist arm of biased-ligand search | Melanocortin receptor 4 (Homo sapiens), P32245 | MC4R-expressing cells, MTII-stimulated cAMP, LANCE TR-FRET | inhibition, % at 6.5 µM | actives 0.48% (n = 360,000) | AID 540295, 2011;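 active = inhibition above its plate's cutoff, the mean of tested wells on that plate plus 3 SD, cut at about 29% in these data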;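 note: 0% = Melanotan II alone and 100% = Melanotan II plus saturating MCL0020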
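Test system: U2OS cells stably expressing human melanocortin 4 receptor (MC4R); also added: Melanotan II challenge; compound: 6.5 µM single dose; timing: 30-min compound preincubation, 1-h Melanotan II challenge, 1-h detection, room temperature; signal: Eu-cAMP/anti-cAMP TR-FRET, emission 671 nm; repeats: one well per compound, no replicates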
Bfl-1 A1 inh: caspase 3/7 activation in MEF A1-2A-BIM cells, primary screen, A1 inhibitor project, cell-based, luminescence, HTS | Caspase-Glo 3/7 luminescence, 3 h; percent of clofoctol response, vehicle zero | caspase activation, % (concentration not given with the values) | actives 0.066% (n = 330,000) | AID 2462, 2010;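 active = over half of replicate activation scores above 10%, or exactly half above 10 with the replicate mean above 10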
NTR1 agonist: agonists of human NTR1, primary screen, imaging, U2OS cells, beta-arrestin-GFP, high content. Neurotensin receptor type 1 (Homo sapiens), P30989. NTR1-U2OS beta-arrestin-GFP spot imaging, agonist mode. activation, % at 20 µM. actives 0.17% (n = 330,000). AID 493036, 2011;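 active = activation at or above 40% of the spot to cytoplasm intensity ratio, with at least 20 cells analyzed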;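 note: 0% = DMSO without peptide and 100% = 100 nM NTR1 peptide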
Exocytosis inh: LAMP-1 surface exposure blockers, TALL-104 cells – cell-based, flow cytometry, MLPCN library, primary screen. TALL-104 LAMP-1 surface exposure; cells stimulated with thapsigargin and PMA. inhibition, % at 10 µM. actives 0.66% (n = 360,000). AID 651702, 2012;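 active = inhibition above about 55%, limit read from the data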
MC4R ag barr: MC4R agonists recruiting beta-arrestin, primary screen, cell-based, luminescence, agonist arm of biased-ligand search; Melanocortin receptor 4 (Homo sapiens), P32245; U2OS MC4R beta-arrestin complementation; percent of melanotan II response, DMSO zero; activation, % at 8.9 µM; actives 0.98% (n = 360,000); AID 540308, 2011;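 active = activation above a per-plate cutoff, the mean activation of sample wells on that plate plus 3 SD, cut at about 8% in these data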
HGIII-sPLA2 inh: human group III sPLA2 inhibitors, primary screen, biochemical, QFRET, BODIPY PC-A2 liposome substrate. Group 3 secretory phospholipase A2 (Homo sapiens), Q9NZ20. QFRET BODIPY PC-A2 liposome hydrolysis, fluorescence. inhibition, % at 12.2 µM. actives 0.56% (n = 370,000). AID 743126, 2013;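 active = inhibition above mean plus 3 SD of compounds lying within the high and low control bounds, cut at about 19% in these data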;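 note: 0% = median of test compound wells and 100% = no enzyme DMSO wells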
Target sequence (Q9NZ20 whole entry, looked up): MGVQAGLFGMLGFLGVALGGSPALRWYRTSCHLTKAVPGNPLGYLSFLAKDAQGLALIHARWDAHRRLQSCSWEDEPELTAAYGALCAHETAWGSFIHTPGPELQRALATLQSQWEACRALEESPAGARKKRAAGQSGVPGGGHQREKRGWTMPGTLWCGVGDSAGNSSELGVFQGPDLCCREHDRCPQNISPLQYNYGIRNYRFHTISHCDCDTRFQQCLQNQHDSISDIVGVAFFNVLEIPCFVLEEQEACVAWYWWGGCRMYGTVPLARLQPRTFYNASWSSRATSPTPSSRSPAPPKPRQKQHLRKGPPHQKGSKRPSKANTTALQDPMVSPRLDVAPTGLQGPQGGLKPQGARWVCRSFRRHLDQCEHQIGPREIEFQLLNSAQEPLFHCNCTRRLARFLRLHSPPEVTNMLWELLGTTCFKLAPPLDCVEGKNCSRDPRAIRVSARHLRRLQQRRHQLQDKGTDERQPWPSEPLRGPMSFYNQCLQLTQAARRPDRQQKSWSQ
hGIII sPLA2 conf: human group III sPLA2 inhibitors, confirmation, biochemical, QFRET, triplicate. inhibition, % at 12.2 µM. AID 743280, 2014. recombinant hGIII-sPLA2, BODIPY PC-A2 QFRET fluorescence. shares compounds with HGIII-sPLA2 inh. actives 34% (n = 2,000);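 active = mean inhibition across triplicates above the hit cutoff set in the earlier primary screen, cut at about 19% in these data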;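 note: 0% = enzyme with DMSO and 100% = DMSO wells lacking enzyme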
535nm interf: 535nm fluorescence optical interference, confirmation, artefact control for HGIII-sPLA2 inhibitor project, biochemical, QFRET | shares compounds with HGIII-sPLA2 inh | BODIPY FL product fluorescence interference | inhibition, % at 12.2 µM | actives 8.5% (n = 2,000);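 active = average inhibition above the solvent-only control mean plus 3 SD, cut at about 6% in these data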;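 note: 0% = DMSO with substrate plus product and 100% = DMSO with substrate alone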
535nm interf DR: 535nm fluorescence optical interference, dose response, artefact control for HGIII-sPLA2 inhibitor project, biochemical, QFRET; AID 743455, 2014; IC50, µM; shares compounds with HGIII-sPLA2 inh; 240 tested, under 10 active; BODIPY FL product fluorescence interference, cell-free;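 active = IC50 at or below 10 µM; inactive = IC50 above 10 µM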
* hit, by the source's call; . = no result shown. In the library only some 2.5% were active in any assay of this set; here they are far more common.

SMILES	MC4R antag cAMP	Bfl-1 A1 inh	NTR1 agonist	Exocytosis inh	MC4R ag barr	HGIII-sPLA2 inh	hGIII sPLA2 conf	535nm interf	others
Cc1ccccc1NC(=O)c1ccc(CN2CC(=O)N3CCCCC3C2=O)cc1 (stereo unspecified)	6	-1	1	0	0	19*	-4	-3
O=[N+]([O-])c1ccc(N/N=C/c2cccc(O)c2O)c(S(=O)(=O)N2CCOCC2)c1	-22	1	20	2	-6	31*	39*	15*
CC1(C)Oc2ccc(C#N)cc2[C@@H](N2CCCC2=O)[C@@H]1O	8	0	0	2	0	21*	-3	-1
O=C(c1ccccc1)c1ccc(OCC(O)CNCc2ccc(F)cc2)cc1 (stereo unspecified)	10	1	.	31	3	-8	.	.
CCCCN1CNC(=S)N(Cc2ccccc2)C1	0	1	-3	-1	1	28*	19	-8
COCCOC(=O)C1=C(C)NC(=O)NC1/C=C/c1ccccc1 (stereo unspecified)	-4	0	1	-1	-1	0	.	.
C=CCC(O)(CC=C)C(C)N (stereo unspecified)	4	0	0	2	-5	2	.	.
CCOc1ccc2c(c1)-c1c(ssc1=S)C(C)(C)N2C(=O)CSC1=NCCS1	5	1	5	-5	1	36*	20*	-8
Cc1ccccc1NC(=O)NNC(=O)c1ccc2ccccc2c1O	0	0	-1	0	0	39*	28*	1	535nm interf DR=>122
O=C(COC(=O)c1ncc(Cl)c(Cl)c1Cl)Nc1cccnc1Cl	4	0	2	0	-2	20*	-5	-3
CCCCOc1ccc(CSc2nnc(C)n2N)cc1[N+](=O)[O-]	1	1	-1	1	4	7	.	.
O=C(COC(=O)/C=C/c1cccc([N+](=O)[O-])c1)Nc1ccc(Cl)cn1	2	-1	0	-2	-2	5	.	.
Cc1cccc(NC(=S)NNC(=O)c2csc(C)c2)c1	3	-1	1	5	-1	27*	38*	0	535nm interf DR=>122
CCCCN1CN2Cc3ccc(C)cc3C2CS1(=O)=O (stereo unspecified)	.	.	.	.	.	2	.	.
NC(c1csc(Nc2cc(NCc3ccco3)ncn2)n1)c1ccccc1Cl (stereo unspecified)	-12	.	.	6	0	23*	-5	-3
COc1ccc(OC)c(N=c2ssnc2Cl)c1	-3	0	-1	7	-2	7	.	.
Cc1cc(C(=O)Nc2nc(-c3ccccn3)cs2)ccc1[N+](=O)[O-]	18	0	5	-2	-2	26*	28*	-2	535nm interf DR=>122
COc1ccc(S[C@]2(C(=O)N3CCOCC3)CC(=O)N(C(=O)Nc3ccc(C)c(Cl)c3)[C@@H]2c2ccc(OC)cc2)cc1	.	.	.	.	.	-13	.	.
CC(=O)CC[C@@H]1CC[C@]2(CCCN(S(C)(=O)=O)C2)O1	.	.	.	.	.	22*	-2	-6
OCCN(CCO)c1ccc2ccccc2c1	2	0	0	2	-2	6	.	.
O=C(CN1C(=O)S/C(=C/c2ccc(N3CCOCC3)cc2)C1=O)N1CCOCC1	-17	0	-1	-3	-3	22*	-6	-12
NS(=O)(=O)c1ccc(CNC(=O)c2cc(-c3cccnc3)nc3ccc(Cl)cc23)cc1	1	0	4	6	-1	-10	.	.
CCc1ccccc1NC(=O)c1cc(C)nn1-c1ccccc1	.	.	.	.	.	5	.	.
O=C(NC(=S)N1CCCC1)c1cccc([N+](=O)[O-])c1	0	0	0	-4	-2	1	.	.
O=C(COc1ccccc1O)NCCN1CCOCC1	3	-1	10	-4	1	20*	12	-2
SMILES	MC4R antag cAMP	Bfl-1 A1 inh	NTR1 agonist	Exocytosis inh	MC4R ag barr	HGIII-sPLA2 inh	hGIII sPLA2 conf	535nm interf	others
O=C(NCc1ccccc1CN1CCCC1)c1ccc(Cl)c(N2CCCC2=O)c1	-1	1	-1	21	0	4	.	.
COc1ccc(/C=C/S(=O)(=O)NCc2ccccc2)c(CNC(=O)OC(C)(C)C)c1	.	.	.	.	.	0	.	.
COC(=O)c1cnc(Nc2nc(C(N)Cc3ccc(Cl)cc3)cs2)nc1C(F)(F)F (stereo unspecified)	-11	.	.	4	2	27*	8	-5
CCOC(=O)c1sc(NC(C)=O)nc1C	2	0	0	3	0	23*	3	-8
CCOC(=O)C1=C(C)N(C)C(=S)NC1c1ccccc1Cl (stereo unspecified)	2	-1	-5	-2	-2	21*	19	-5
COC(=O)[C@]12C[C@H](CC(=O)N3CCN(C(=O)c4ccco4)CC3)C(=O)N(CCc3ccc(OC)c(OC)c3)C1=C[C@H](C1CCCC1)O[C@@H]2C	.	.	.	.	.	4	.	.
CCC(=O)Oc1ccc(-c2cnc3ccccc3n2)cc1	-15	-8	-1	-5	3	13	.	.
Cc1ccc2nc(SCC(=O)N3CCN(C(=O)c4ccco4)CC3)[nH]c2c1	4	0	-1	7	-1	2	.	.
COc1ccc(CC(N)c2csc(NC(=O)c3cc(C(C)(C)C)nn3Cc3ccccc3)n2)cc1 (stereo unspecified)	14	.	.	17	4	24*	4	-5
Cc1ccc(NC(=S)NNC(=O)c2ccccc2O)c(C)c1	-1	1	3	0	-1	49*	37*	-1	535nm interf DR=>122
CCCCOCCCNC(=O)C[C@H]1C[C@@]2(C(=O)OC)C(=C[C@H](C(C)C)O[C@@H]2C2CC2)N(Cc2ccc3c(c2)OCO3)C1=O	.	.	.	.	.	-1	.	.
Cc1cc(C)c2nc(NNC(=O)c3cc(-c4cccs4)nc4ccccc34)sc2c1	9	1	11	4	-2	37*	34*	0	535nm interf DR=>122
